Structures are written as SMILES.

Holding throughout (format): functional
Assay [1] concerns Staphylococcus aureus. Description: Antibacterial activity against Staphylococcus aureus RN4220 assessed as growth inhibition at 120 ug/ml after 16 hrs by spectrophotometric analysis. Particulars: RN4220, 16 h, read-out: GI. The method, boiled down:
(§1)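 Growth inhibition read as OD600 on 300 µL culture samples, with untreated control cultures taken as maximum growth. Percent inhibition = (OD600 control − OD600 treated) × 100 / OD600 control. Parent antibiotics and their conjugates were run in parallel at three concentrations per compound, in biological duplicate.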

In assay [2] the test system is Staphylococcus aureus. In words: Antibacterial activity against Staphylococcus aureus RN4220 assessed as growth inhibition at 60 ug/ml after 16 hrs by spectrophotometric analysis. Particulars: RN4220, 16 h, read-out: GI. In a few lines: as §1
For assay [3], the system named is Escherichia coli. In words: Antibacterial activity against Escherichia coli DH5alpha assessed as growth inhibition at 40 ug/ml after 16 hrs by spectrophotometric method. Particulars: DH5[alpha], read-out: GI. The method, boiled down:
as §1

For assay [4], the system named is Escherichia coli. In words: Antibacterial activity against Escherichia coli DH5alpha assessed as growth inhibition at 50 ug/ml after 16 hrs by spectrophotometric method. As to conditions: DH5[alpha], read-out: GI. In a few lines: as §1
Assay [5] has as its system Staphylococcus aureus. In words: Antibacterial activity against Staphylococcus aureus RN4220 assessed as growth inhibition at 240 ug/ml after 16 hrs by spectrophotometric analysis. As to conditions: RN4220, 16 h, read-out: GI. In a few lines: as §1
The test system of assay [6] is Escherichia coli. In words: Antibacterial activity against Escherichia coli DH5alpha assessed as growth inhibition at 75 ug/ml after 16 hrs by spectrophotometric method. As to conditions: DH5[alpha], read-out: GI. The method, boiled down: as §1
Assay [7] relates to Staphylococcus aureus. Description: Antibacterial activity against Staphylococcus aureus RN4220 assessed as growth inhibition at 15 ug/ml after 16 hrs by spectrophotometric analysis. Particulars: RN4220, 16 h, read-out: GI. In a few lines: as §1
Assay [8] concerns Escherichia coli. Description: Antibacterial activity against Escherichia coli DH5alpha assessed as growth inhibition at 3 ug/ml after 16 hrs by spectrophotometric method. As to conditions: DH5[alpha], read-out: GI. In a few lines:
as §1

Assay [9] deals with Escherichia coli. Description: Antibacterial activity against Escherichia coli DH5alpha assessed as growth inhibition at 1.5 ug/ml after 16 hrs by spectrophotometric method. As to conditions: DH5[alpha], read-out: GI. The method, boiled down: as §1
For assay [10], the system named is Pseudomonas aeruginosa. In words: Antibacterial activity against Pseudomonas aeruginosa PAO1 assessed as growth inhibition at 10 ug/ml after 16 hrs by spectrophotometric analysis. Particulars: PAO1, 16 h, read-out: GI. The method, boiled down:
as §1

For assay [11], the system named is Bacillus subtilis. In words: Antibacterial activity against Bacillus subtilis 168 assessed as growth inhibition at 20 ug/ml after 16 hrs by spectrophotometric analysis. Particulars: subsp. subtilis str. 168, 16 h, read-out: GI. The method, boiled down: as §1
Assay [12] has as its system Bacillus subtilis. Description: Antibacterial activity against Bacillus subtilis 168 assessed as growth inhibition at 10 ug/ml after 16 hrs by spectrophotometric analysis. Particulars: subsp. subtilis str. 168, 16 h, read-out: GI. In a few lines: as §1
Assay [13] concerns Staphylococcus aureus. Description: Antibacterial activity against Staphylococcus aureus RN4220 assessed as growth inhibition at 30 ug/ml after 16 hrs by spectrophotometric analysis. Particulars: RN4220, 16 h, read-out: GI. The method, boiled down: as §1
The test system of assay [14] is Bacillus subtilis. Description: Antibacterial activity against Bacillus subtilis 168 assessed as growth inhibition at 5 ug/ml after 16 hrs by spectrophotometric analysis. As to conditions: subsp. subtilis str. 168, 16 h, read-out: GI. The method, boiled down:
as §1

The subject of assay [15] is Pseudomonas aeruginosa. Description: Antibacterial activity against Pseudomonas aeruginosa PAO1 assessed as growth inhibition at 40 ug/ml after 16 hrs by spectrophotometric analysis. As to conditions: PAO1, 16 h, read-out: GI. In a few lines:
as §1

Assay [16] concerns Pseudomonas aeruginosa. Description: Antibacterial activity against Pseudomonas aeruginosa PAO1 assessed as growth inhibition at 20 ug/ml after 16 hrs by spectrophotometric analysis. Particulars: PAO1, 16 h, read-out: GI. The method, boiled down: as §1
The test system of assay [17] is Escherichia coli. Description: Antibacterial activity against Escherichia coli DH5alpha assessed as growth inhibition at 0.75 ug/ml after 16 hrs by spectrophotometric method. As to conditions: DH5[alpha], read-out: GI. In a few lines: as §1

For `C[C@H](NC(=O)OCc1ccccc1)C(=O)Nc1ccc(S(=O)(=O)Nc2ncccn2)cc1`, the inhibition of growth at 120 µg/mL with Staphylococcus aureus [1] was -9.38%. The inhibition of growth at 60 µg/mL with Staphylococcus aureus [2] was -9.96%. Also, in the assay on Escherichia coli [3], the inhibition of growth at 40 µg/mL is 2.13%. Also, in the assay with Escherichia coli [4], the inhibition of growth at 50 µg/mL is -0.61%. Moreover, the inhibition of growth at 240 µg/mL in the assay with Staphylococcus aureus [5] is 1.07%. Further, in the assay on Escherichia coli [6], the inhibition of growth at 75 µg/mL is -0.65%.

Take `CCn1cc(C(=O)O)c(=O)c2cc(F)c(N3CCN(C(=O)[C@H](C)NC(=O)OCc4ccccc4)CC3)cc21`: the inhibition of growth at 15 µg/mL in the assay on Staphylococcus aureus [7] worked out at 74.1%. The inhibition of growth at 3 µg/mL with Escherichia coli [8] turned out to be 3.52%. Further, the inhibition of growth at 1.5 µg/mL with Escherichia coli [9] was -0.24%. Moreover, the inhibition of growth at 10 µg/mL with Pseudomonas aeruginosa [10] is -26.8%; in the assay with Bacillus subtilis [12] it was 91.4%. In the assay on Staphylococcus aureus [2], the inhibition of growth at 60 µg/mL was 91%. Also, the inhibition of growth at 20 µg/mL in the assay with Bacillus subtilis [11] was 90.5%; in the assay with Pseudomonas aeruginosa [16], -14.2%. Further, the inhibition of growth at 30 µg/mL in the assay on Staphylococcus aureus [13] came to 81.8%. In the assay on Bacillus subtilis [14], the inhibition of growth at 5 µg/mL came to 92.2%. For the same compound, the inhibition of growth at 40 µg/mL with Pseudomonas aeruginosa [15] came to 20.5%. Also, in the assay with Escherichia coli [17], the inhibition of growth at 0.75 µg/mL was found to be 0.21%.

On to `CCn1cc(C(=O)O)c(=O)c2cc(F)c(N3CCNCC3)cc21` [NORFLOXACIN], for which the inhibition of growth at 15 µg/mL with Staphylococcus aureus [7] is 63.9%. In the assay with Escherichia coli [8], the inhibition of growth at 3 µg/mL was 80.8%. The inhibition of growth at 1.5 µg/mL in the assay with Escherichia coli [9] is 72.8%. In addition, the figures for the inhibition of growth at 10 µg/mL with Pseudomonas aeruginosa [10] and with Bacillus subtilis [12] were 81.1% and 91.9%, respectively. Besides, in the assay with Staphylococcus aureus [2], the inhibition of growth at 60 µg/mL came out at 81%. For the same compound, the figures for the inhibition of growth at 20 µg/mL in the assay with Bacillus subtilis [11] and with Pseudomonas aeruginosa [16] were 92.2% and 90.5%, respectively. Further, in the assay on Staphylococcus aureus [13], the inhibition of growth at 30 µg/mL came out at 73.5%. Further, the inhibition of growth at 5 µg/mL in the assay on Bacillus subtilis [14] was 90.7%. Also, the inhibition of growth at 40 µg/mL in the assay on Pseudomonas aeruginosa [15] came out at 89.1%. In the assay with Escherichia coli [17], the inhibition of growth at 0.75 µg/mL was determined as 55.3%.

With `O=C(C[C@H](NC(=O)OCc1ccccc1)C(=O)Nc1ccc(S(=O)(=O)Nc2ncccn2)cc1)OCc1ccccc1`, the inhibition of growth at 120 µg/mL with Staphylococcus aureus [1] was -2.44%. Moreover, in the assay with Staphylococcus aureus [2], the inhibition of growth at 60 µg/mL is -17.6%. In addition, the inhibition of growth at 40 µg/mL in the assay on Escherichia coli [3] was 4.72%. Also, in the assay on Escherichia coli [4], the inhibition of growth at 50 µg/mL was found to be 3.75%. In addition, the inhibition of growth at 240 µg/mL with Staphylococcus aureus [5] was determined as 3.48%. Moreover, in the assay on Escherichia coli [6], the inhibition of growth at 75 µg/mL came out at 4.72%.

With `CCn1cc(C(=O)O)c(=O)c2cc(F)c(N3CCN(C(=O)CNC(=O)OCc4ccccc4)CC3)cc21`, the inhibition of growth at 15 µg/mL in the assay with Staphylococcus aureus [7] came out at 83.6%. In addition, the inhibition of growth at 3 µg/mL in the assay with Escherichia coli [8] came out at 20.8%. The inhibition of growth at 1.5 µg/mL in the assay with Escherichia coli [9] worked out at 9.75%. For the same compound, the inhibition of growth at 10 µg/mL with Pseudomonas aeruginosa [10] is -16.2%; in the assay on Bacillus subtilis [12] it was 90.2%. In addition, the inhibition of growth at 60 µg/mL in the assay with Staphylococcus aureus [2] worked out at 88.5%. In addition, the inhibition of growth at 20 µg/mL in the assay on Bacillus subtilis [11] is 89.5%; in the assay on Pseudomonas aeruginosa [16], 10.6%. The inhibition of growth at 30 µg/mL in the assay on Staphylococcus aureus [13] is 85.7%. Besides, the inhibition of growth at 5 µg/mL with Bacillus subtilis [14] worked out at 91.6%. Also, the inhibition of growth at 40 µg/mL in the assay on Pseudomonas aeruginosa [15] turned out to be 81.5%. For the same compound, the inhibition of growth at 0.75 µg/mL in the assay with Escherichia coli [17] worked out at 5.96%.

For `Nc1ccc(S(=O)(=O)Nc2ncccn2)cc1` [SULFADIAZINE], the inhibition of growth at 120 µg/mL in the assay on Staphylococcus aureus [1] is 2.17%. For the same compound, in the assay on Staphylococcus aureus [2], the inhibition of growth at 60 µg/mL was -6.47%. Further, in the assay with Escherichia coli [3], the inhibition of growth at 40 µg/mL was found to be 2.66%. The inhibition of growth at 50 µg/mL in the assay with Escherichia coli [4] stood at 8.11%. For the same compound, in the assay on Staphylococcus aureus [5], the inhibition of growth at 240 µg/mL is 18.1%. For the same compound, the inhibition of growth at 75 µg/mL with Escherichia coli [6] came out at 6.44%.

Regarding `O=C(N[C@@H](Cc1ccccc1)C(=O)Nc1ccc(S(=O)(=O)Nc2ncccn2)cc1)OCc1ccccc1`, the inhibition of growth at 120 µg/mL in the assay on Staphylococcus aureus [1] is 18.2%. The inhibition of growth at 60 µg/mL with Staphylococcus aureus [2] is -8.23%. The inhibition of growth at 40 µg/mL in the assay on Escherichia coli [3] was 0.39%. Moreover, the inhibition of growth at 50 µg/mL in the assay with Escherichia coli [4] came out at 0.05%. Moreover, the inhibition of growth at 240 µg/mL with Staphylococcus aureus [5] is 29.1%. Besides, the inhibition of growth at 75 µg/mL in the assay with Escherichia coli [6] was determined as 3.46%.
